Reference: ChEMBL document CHEMBL5385911, “Exploring the Dispersion and Electrostatic Components in Arene-Arene Interactions between Ligands and G4 DNA to Develop G4-Ligands” (J Med Chem, 2024)
In brackets after ≈: the same amount, converted by molar mass. Activity calls are given as the source filed them. The calls are words filed in the database; no cut-off is given here.

How the values were obtained:
[1] = Stabilization of double stranded PEPu24T mut DNA (unknown origin) assessed as inhibition of Taq DNA polymerase activity by measuring reduction in full length DNA product at 6 uM pretreated for 10 mins followed by incubation with dNTPs for 15 mins by PAGE analysis; details: time 25.0 min
Outline: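 Non-G4 control template: TET-labelled 25 nt primer (1 μM final) annealed to mutated PEPu24T mut (1.25 μM final) in 100 mM KCl. 40 nM template, Taq buffer pH 8.8, 25 mM MgCl2, 0.05 U Taq. Compound on ice 10 min, then 100 μM dNTPs at 37 °C 15 min. Denaturing PAGE; full-length product as % of no-compound sample.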

[2] = system: Quadruplex DNA; experiment: Stabilization of 5'-FAM and 3'-TAMRA labelled c-Myc G4-quadruplex Pu24T DNA (unknown origin) assessed as increase in thermal stability of DNA structure at 5 to 40 equiv. by FRET melting assay; details: dose 5-40 equiv
[3] = system: Quadruplex DNA; experiment: Stabilization of G4-quadruplex PEPu24T DNA (unknown origin) assessed as inhibition of Taq DNA polymerase activity by measuring reduction in full length DNA product at 0.048 to 6 uM pretreated for 10 mins followed by incubation with dNTPs for 15 mins by PAGE analysis; type: nucleic-acid assay; details: dose 0.048-6 µM, time 25.0 min
Outline: (§1)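 Template made by annealing TET-labelled 25 nt primer (1 μM final) to PEPu24T (1.25 μM final) in 100 mM KCl. Reaction: 40 nM template, Taq buffer pH 8.8 with 50 mM KCl, 25 mM MgCl2, 0.05 U Taq. Compound preincubated on ice 10 min; dNTPs (100 μM) added, 37 °C 15 min. Denaturing 12% urea/formamide PAGE; full-length product expressed as % of no-compound sample; SD of ≥2 independent experiments.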

[4] = system: Quadruplex DNA; experiment: Stabilization of fluorescently labelled c-Myc G4-quadruplex Pu22 DNA (unknown origin) assessed as increase in thermal stability of DNA structure at 5 to 40 equiv. by FRET melting assay; type: nucleic-acid assay; details: dose 5-40 equiv
Outline: (§2)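 Pu22 (FAM/TAMRA, 0.2 μM), folded in 10 mM lithium cacodylate pH 7.4, 2 mM KCl, 98 mM LiCl. Ligand at 5, 10, 25 or 40 equivalents. Heated 10–95 °C; donor emission at 516 nm (excitation 492 nm) normalized. Tm taken at 0.5 normalized emission; ΔTm is Tm with ligand minus Tm without ligand. Duplicate wells.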

[5] = system: Quadruplex DNA; experiment: Stabilization of fluorescently labelled c-Myc G4-quadruplex Pu22 DNA (unknown origin) assessed as increase in thermal stability of DNA structure at 40 equiv. by FRET melting assay; type: nucleic-acid assay; outline: as §2
[6] = Solubility of the compound at pH 7.4; type: physicochemical; details: buffer
[7] = system: Quadruplex DNA; experiment: Stabilization of G4-quadruplex PEPu24T DNA (unknown origin) assessed as inhibition of Taq DNA polymerase activity by measuring full length DNA product at 0.24 uM pretreated for 10 mins followed by incubation with dNTPs for 15 mins by PAGE analysis; type: nucleic-acid assay; set-up: scale not given: the % may be the effect or the level left; details: time 25.0 min; outline: as §1
[8] = system: Quadruplex DNA; experiment: Stabilization of fluorescently labelled G4-quadruplex Tba DNA (unknown origin) assessed as increase in thermal stability of DNA structure at 5 uM by FRET melting assay; type: nucleic-acid assay
Outline: (§3)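 0.2 μM FAM/TAMRA dual-labelled oligonucleotide, prefolded in 10 mM lithium cacodylate pH 7.4, 10 mM KCl, 90 mM LiCl (95 °C 10 min, then ≥1 h cold). Ligand added and sample heated from 10 to 95 °C; donor emission at 516 nm (excitation 492 nm) normalized. Tm taken at 0.5 normalized emission; ΔTm is Tm with ligand minus Tm without ligand. Duplicate wells.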

[9] = system: Quadruplex DNA; experiment: Binding affinity to c-Myc G4-quadruplex Pu22 DNA (unknown origin) at 0.7 equivalent by NMR titration analysis; type: nucleic-acid assay; details: dose 0.7 equiv
Outline: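 Pu22 folded at 100 μM in 10 mM potassium phosphate pH 7.4, 35 mM KCl (95 °C 10 min, cooled overnight). 10% D2O added, giving 90 μM DNA. Compound added stepwise in increasing equivalents. 1D 1H spectra with excitation sculpting, 256 scans, 298 K, 850 MHz.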

[10] = system: Quadruplex DNA; experiment: Stabilization of fluorescently labelled G4-quadruplex c-KIT2 DNA (unknown origin) assessed as increase in thermal stability of DNA structure at 5 uM by FRET melting assay; type: nucleic-acid assay; outline: as §3
[11] = system: Quadruplex DNA; experiment: Stabilization of fluorescently labelled G4-quadruplex 21G DNA (unknown origin) assessed as increase in thermal stability of DNA structure at 5 uM by FRET melting assay; type: nucleic-acid assay; outline: as §3
[12] = system: Quadruplex DNA; experiment: Stabilization of fluorescently labelled G4-quadruplex 25Ceb DNA (unknown origin) assessed as increase in thermal stability of DNA structure at 5 uM by FRET melting assay; type: nucleic-acid assay; outline: as §3
[13] = system: Quadruplex DNA; experiment: Stabilization of G4-quadruplex DNA in human HeLa cells assessed as increase in BG4-positive cell nuclei at 20 uM incubated for 24 hrs by immunofluorescence microscopy; type: functional, cell-based
Outline: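 HeLa cells (60,000 on coverslips) treated 24 h. Cells fixed in 2% paraformaldehyde, permeabilized in 0.1% Triton X-100, blocked in 2% milk. Stained with BG4–FLAG (1/3000), rabbit anti-FLAG, then Alexa594 anti-rabbit, each 1 h at 37 °C; nuclei stained with DAPI. BG4 foci per nucleus counted, 90–166 cells per condition. Welch-corrected t tests on ln-transformed data; mean ± 2SD shown.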

[14] = system: Quadruplex DNA; experiment: Stabilization of fluorescently labelled G4-quadruplex Bcl2 DNA (unknown origin) assessed as increase in thermal stability of DNA structure at 5 uM by FRET melting assay; type: nucleic-acid assay; outline: as §3
[15] = system: Quadruplex DNA; experiment: Stabilization of G4-quadruplex PEPu24T DNA (unknown origin) assessed as inhibition of Taq DNA polymerase activity by measuring reduction in full length DNA product at 1.2 uM pretreated for 10 mins followed by incubation with dNTPs for 15 mins by PAGE analysis; type: nucleic-acid assay; details: time 25.0 min; outline: as §1
[16] = system: Quadruplex DNA; experiment: Stabilization of fluorescently labelled G4-quadruplex Bom17 DNA (unknown origin) assessed as increase in thermal stability of DNA structure at 5 uM by FRET melting assay; type: nucleic-acid assay; outline: as §3
[17] = system: Quadruplex DNA; experiment: Binding affinity to c-Myc G4-quadruplex Pu22 DNA (unknown origin) assessed as change in entropy by isothermal titration calorimetry; type: nucleic-acid assay
Outline: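 Reverse titration: cell holds 20 μM ligand, syringe 120 μM prefolded G4 DNA, 20 injections in 10 mM potassium phosphate, 100 mM KCl, pH 7.4, at 19 °C. First injection 0.5 μL, then 2 μL, 120 s spacing, 1000 rpm, high-feedback mode. Data fitted to one-site binding model.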

[18] = system: Quadruplex DNA; experiment: Stabilization of fluorescently labelled c-Myc G4-quadruplex Pu22 DNA (unknown origin) assessed as increase in thermal stability of DNA structure at 5 uM in presence of double stranded competitor DNA ds26 by FRET melting assay; type: nucleic-acid assay
Outline: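 Competition melting: 0.2 μM labelled Pu22 in 10 mM lithium cacodylate pH 7.4, 2 mM KCl, 98 mM LiCl, with ligand plus 0–100 equivalents of ds26 duplex competitor. Heated 10–95 °C; FAM emission normalized. Tm taken at 0.5 normalized emission; ΔTm is Tm with ligand minus Tm without ligand. SD of at least six independent experiments.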

[19] = system: THP-1; experiment: Cytotoxicity against human THP-1 cells assessed as reduction in cell viability at <50 uM; type: toxicity, cell-based; details: thp-1, 50 µM
[20] = system: dsDNA; experiment: Binding affinity to 5'-Cy5-labelled double stranded DNA ds26 (unknown origin) by microscale thermophoresis analysis; type: nucleic-acid assay
Outline: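 Cy5-labelled DNA held at 25 nM, folded in 10 mM phosphate, 100 mM KCl, pH 7.4 (95 °C 5 min, cooled to room temperature). Ligand in 16 1:3 dilutions in 10 mM phosphate pH 7.4, 100 mM KCl, 0.05% Tween20. Capillary fluorescence read at 20% LED power; change in fluorescence versus ligand concentration fitted by nonlinear equation for binding constant.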

Row | Compound | Activity [1] | Activity [2] | Activity [5] | solubility [6] [µM] | also measured
1 | Cc1cc(NCCCN(C)C)nc(Nc2cnc3ccccc3n2)n1 | inactive | Active |  |  | Activity [3]: Active; Activity [4]: inactive
2 | Cc1ccc2nc(Nc3nc(C)cc(NCCCN(C)C)n3)nc(C)c2c1 | inactive | Active | Active | 858 (≈ 314 µg/mL) | Activity [7]: 30%
3 | Cc1cc(NCCCN(C)C)nc(Nc2nc(C)c3cc(Cl)ccc3n2)n1 | inactive | Active | Active | 858 (≈ 331 µg/mL) | 
4 | Cc1cc(NCCCN(C)C)nc(Nc2nc(C)c3ccccc3n2)n1 | inactive | Active | Active |  | 

Further lines, with some results ahead:

Row | Activity [1] | Activity [2] | Activity [5] | solubility [6] [µM] | Compound | also measured
5 | inactive |  |  | 134 (≈ 35.6 µg/mL) | Cc1cc(C)nc(Nc2nc(C)c3ccccc3n2)n1 | 
6 | inactive |  |  |  | Cc1cc(C)nc(Nc2nc(C)c3cc(Cl)ccc3n2)n1 | 
7 | inactive |  |  | 134 (≈ 39.3 µg/mL) | Cc1cc(C)c2nc(Nc3nc(C)cc(C)n3)nc(C)c2c1 | Activity [8]: inactive; Activity [9]: Active; Activity [10]: Active; Activity [11]: Active; Activity [12]: Active; Activity [13]: Active; Activity [14]: Active; inhibition [15]: 50%; Activity [16]: Active; -TdeltaS [17]: 3.2 kcal/mol; Activity [18]: Active; Activity [19]: Non-Toxic; Activity [20]: inactive
8 | inactive |  |  | 134 (≈ 39.6 µg/mL) | COc1ccc2nc(Nc3nc(C)cc(C)n3)nc(C)c2c1 | 
